From ChEMBL document CHEMBL3853327 (J Med Chem, 2016)

How the values were obtained:
[1] = tested on: Human immunodeficiency virus 1; test: Antiviral activity against HIV1 3B harboring reverse transcriptase Y181C mutant infected in human MT4 cells assessed as protection against virus induced cytotoxicity after 5 days by MTT assay; assay type: functional, cell-based; conditions: Human immunodeficiency virus 1, 3B, MT4, 120 h
In short: (§1)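 MTT cytopathicity assay in MT-4 cells (6 × 10^5 cells/mL). Compounds serially diluted 5-fold in triplicate wells, run in parallel on infected and mock-infected cells. Virus added at 100−300 CCID50 per well. Viability read spectrophotometrically at 540 and 690 nm after 5 days, using the median OD of three wells.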

[2] = tested on: Human immunodeficiency virus 1; test: Antiviral activity against HIV1 3B harboring reverse transcriptase L100I mutant infected in human MT4 cells assessed as protection against virus induced cytotoxicity after 5 days by MTT assay; assay type: functional, cell-based; conditions: Human immunodeficiency virus 1, 3B, MT4, 120 h
In short: (§2)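 MTT cytopathicity assay in MT-4 cells (6 × 10^5 cells/mL). Compounds serially diluted 5-fold in triplicate wells, run in parallel on infected and mock-infected cells. Virus added at 100−300 CCID50 per well. Viability read spectrophotometrically at 540 and 690 nm after 5 days, using the median OD of three wells. EC50 is the concentration giving 50% protection from viral cytopathogenicity.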

[3] = Selectivity index, ratio of CC50 for human mock-infected MT4 cells to EC50 for HIV1 3B harboring reverse transcriptase Y181C mutant infected in human MT4 cells; assay type: toxicity, cell-based; conditions: MT4 cells (mock-infected for CC50, HIV-1 infected for EC50)
In short: (§3)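 Selectivity index is CC50/EC50. CC50 is the concentration that reduces OD540 of mock-infected MT-4 cells by 50% in the 5-day MTT assay. EC50 is the 50% protection from virus-induced cytopathicity, measured in parallel on infected wells.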

[4] = Selectivity index, ratio of CC50 for human mock-infected MT4 cells to EC50 for HIV1 3B harboring reverse transcriptase L100I mutant infected in human MT4 cells; assay type: toxicity, cell-based; conditions: MT4 cells (mock-infected for CC50, HIV-1 infected for EC50); in short: as §3
[5] = Selectivity index, ratio of CC50 for human mock-infected MT4 cells to EC50 for HIV1 3B harboring reverse transcriptase K103N mutant infected in human MT4 cells; assay type: toxicity, cell-based; conditions: MT4 cells (mock-infected for CC50, HIV-1 infected for EC50); in short: as §3
[6] = Selectivity index, ratio of CC50 for human mock-infected MT4 cells to EC50 for HIV1 3B harboring reverse transcriptase F227L/V106A double mutant infected in human MT4 cells; assay type: toxicity, cell-based; conditions: MT4 cells (mock-infected for CC50, HIV-1 infected for EC50); in short: as §3
[7] = Selectivity index, ratio of CC50 for human mock-infected MT4 cells to EC50 for HIV1 3B harboring reverse transcriptase E138K mutant infected in human MT4 cells; assay type: toxicity, cell-based; conditions: MT4 cells (mock-infected for CC50, HIV-1 infected for EC50); in short: as §3
[8] = Selectivity index, ratio of CC50 for human mock-infected MT4 cells to EC50 for wild type HIV1 3B harboring reverse transcriptase infected in human MT4 cells; assay type: toxicity, cell-based; conditions: MT4 cells (mock-infected for CC50, HIV-1 infected for EC50); in short: as §3
[9] = tested on: Human immunodeficiency virus 1; test: Antiviral activity against HIV1 3B harboring reverse transcriptase F227L/V106A double mutant infected in human MT4 cells assessed as protection against virus induced cytotoxicity after 5 days by MTT assay; assay type: functional, cell-based; conditions: Human immunodeficiency virus 1, 3B, MT4, 120 h; in short: as §2
[10] = Selectivity index, ratio of CC50 for human mock-infected MT4 cells to EC50 for HIV1 RES056 harboring reverse transcriptase K103N/Y181C double mutant infected in human MT4 cells; assay type: toxicity, cell-based; conditions: MT4 cells (mock-infected for CC50, HIV-1 infected for EC50); in short: as §3
[11] = tested on: Human immunodeficiency virus 1; test: Antiviral activity against HIV1 3B harboring reverse transcriptase K103N mutant infected in human MT4 cells assessed as protection against virus induced cytotoxicity after 5 days by MTT assay; assay type: functional, cell-based; conditions: Human immunodeficiency virus 1, 3B, MT4, 120 h; in short: as §2
[12] = Antiviral activity against HIV2 ROD harboring reverse transcriptase infected in human MT4 cells assessed as protection against virus induced cytotoxicity after 5 days by MTT assay; assay type: functional, cell-based, Human immunodeficiency virus type 2 (ISOLATE ROD); conditions: Human immunodeficiency virus 2, MT4, 120 h; in short: as §2
[13] = Selectivity index, ratio of CC50 for human mock-infected MT4 cells to EC50 for HIV1 3B harboring reverse transcriptase Y188L mutant infected in human MT4 cells; assay type: toxicity, cell-based; conditions: MT4 cells (mock-infected for CC50, HIV-1 infected for EC50); in short: as §3
[14] = tested on: Human immunodeficiency virus 1; test: Antiviral activity against HIV1 3B harboring reverse transcriptase Y188L mutant infected in human MT4 cells assessed as protection against virus induced cytotoxicity after 5 days by MTT assay; assay type: functional, cell-based; conditions: Human immunodeficiency virus 1, 3B, MT4, 120 h; in short: as §2
[15] = tested on: Human immunodeficiency virus 1; test: Antiviral activity against wild type HIV1 3B harboring reverse transcriptase infected in human MT4 cells assessed as protection against virus induced cytotoxicity after 5 days by MTT assay; assay type: functional, cell-based; conditions: Human immunodeficiency virus 1, 3B, MT4, 120 h; in short: as §1
[16] = tested on: Human immunodeficiency virus 1; test: Antiviral activity against HIV1 3B harboring reverse transcriptase E138K mutant infected in human MT4 cells assessed as protection against virus induced cytotoxicity after 5 days by MTT assay; assay type: functional, cell-based; conditions: Human immunodeficiency virus 1, 3B, MT4, 120 h; in short: as §2
[17] = Cytotoxicity against human mock-infected MT4 cells assessed as reduction in cell viability after 5 days by MTT assay; assay type: toxicity, cell-based
In short: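 Mock-infected MT-4 cells (6 × 10^5 cells/mL at seeding) with serial 5-fold compound dilutions in triplicate wells. Viability read by MTT after 5 days, absorbance at 540 and 690 nm, median OD of three wells. CC50 is the concentration reducing OD540 of mock-infected cells by 50%.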

[18] = Inhibition of recombinant wild type HIV1 reverse transcriptase using DIG-dUTP/biotin-dUTP/dTTP assessed as suppression of biotin-dUTP incorporation after 1 hr by ELISA; design: species or system Human immunodeficiency virus 1
In short: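 Recombinant WT HIV-1 RT in a Roche colorimetric kit: template plus DIG-dUTP, biotin-dUTP and dTTP, ±inhibitor, 1 h at 37 °C. Product captured on streptavidin plate 1 h at 37 °C, anti-DIG-POD 1 h at 37 °C, ABTS developed at 25 °C, read at OD405. IC50 is the concentration inhibiting biotin-dUTP incorporation by 50%.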

SMILES | EC50 [1] [µM] | EC50 [2] [µM] | selectivity ratio [3] | selectivity ratio [4] | selectivity ratio [5] | selectivity ratio [6] | selectivity ratio [7] | selectivity ratio [8] | EC50 [9] [µM] | selectivity ratio [10] | EC50 [11] [µM] | EC50 [12] [µM] | selectivity ratio [13] | EC50 [14] [µM] | EC50 [15] [µM] | EC50 [16] [µM] | CC50 at 120 h [17] [µM] | IC50 [18] [µM]
Cc1cc(C)c(Oc2nc(NC3CCN(Cc4ccc(C(N)=O)cc4)CC3)nc3ccsc23)c(C)c1 | 0.0427 | 0.0961 | 135 | 60 | 671 | 54 | 265 | 896 | 0.107 | 18 | 0.0087 | > 5.81 | 136 | 0.0426 | 0.0065 | 0.0219 | 5.81 | 
CCOC(=O)c1ccc(CN2CCC(Nc3nc(Oc4c(C)cc(C#N)cc4C)c4sccc4n3)CC2)cc1 | 3.71 | 11.3 | > 62 | > 20 | > 446 | > 20 | > 227 | ≥ 1440 | 12.8 | 1 | 0.511 | > 231 | > 49 | 4.67 | 0.161 | 1.02 | ≥ 231 | 
Cc1cc(C#N)cc(C)c1Oc1nc(NC2CCN(Cc3ccc(F)cc3F)CC2)nc2ccsc12 |  |  |  |  |  |  |  | 185 |  | < 1 |  | > 4.08 |  |  | 0.022 |  | 4.08 | 
Cc1cc(C)c(Oc2nc(NC3CCN(Cc4cccc(C(N)=O)c4)CC3)nc3ccsc23)c(C)c1 | 0.183 | 0.399 | 41 | 19 | 81 | 9 | 149 | 531 | 0.852 | 1 | 0.0938 | > 7.64 | 32 | 0.234 | 0.0144 | 0.051 | 7.64 | 
Cc1cc(C#N)cc(C)c1Oc1nc(NC2CCN(Cc3cccc(S(N)(=O)=O)c3)CC2)nc2ccsc12 | 0.0209 | 0.0284 | > 10900 | > 8030 | > 30100 | > 26700 | > 35200 | > 96000 | 0.0085 | > 120 | ≤ 0.0076 | > 228 | > 17800 | 0.0128 | 0.0024 | 0.0065 | > 228 | 
Nc1ccn([C@@H]2CS[C@H](CO)O2)c(=O)n1 [LAMIVUDINE] |  |  |  |  |  |  |  | > 39 |  |  |  | 8.79 |  |  |  |  | > 87.2 | 
Cc1cc(C#N)cc(C)c1Oc1nc(NC2CCN(Cc3cccc(C(N)=O)c3)CC2)nc2ccsc12 | 0.0495 | 0.05 | > 984 | > 975 | > 4710 | > 374 | > 3510 | > 19200 | 0.13 | 1 | 0.0103 | > 48.8 | > 836 | 0.0583 | 0.0025 | 0.0138 | > 48.8 | 
Cc1cc(C)c(Oc2nc(NC3CCN(Cc4ccc([N+](=O)[O-])cc4)CC3)nc3ccsc23)c(C)c1 | 0.2 | > 6.39 | 32 | < 1 | 120 | < 1 | 51 | 201 | > 6.39 | < 1 | 0.0534 | > 6.39 | 24 | 0.262 | 0.0318 | 0.126 | 6.39 | 
Cc1cc(C)c(Oc2nc(NC3CCN(Cc4ccc(S(N)(=O)=O)cc4)CC3)nc3ccsc23)c(C)c1 | 4.84 | 4.52 | 3 | 4 | 3 | 4 | 3 |  | 4.55 | < 1 | 4.94 | > 16.5 | 2 | 8.47 | 3.55 | 5.5 | 16.5 | 
Cc1cc(C#N)cc(C)c1Oc1nc(Nc2ccc(C#N)cc2)nc(N)c1Br [ETRAVIRINE] |  | 0.0054 |  |  |  |  |  |  | 0.0294 |  | 0.0024 |  |  | 0.0205 |  | 0.0144 | > 4.59 | 0.011
CC(=O)NS(=O)(=O)c1ccc(CN2CCC(Nc3nc(Oc4c(C)cc(C#N)cc4C)c4sccc4n3)CC2)cc1 | 0.0288 | 0.0208 | > 104 | > 145 | > 369 | > 340 | > 340 | > 576 | 0.0088 | 20 | 0.0082 | > 3.03 | > 222 | 0.0136 | 0.0052 | 0.0088 | > 3.03 | 
